bIAP inhibitor: blocks bovine intestinal alkaline phosphatase activity | purified bovine IAP, CDP-star luminescence, 30 min | 190,000 tested, under 10 active | AID 1019 | inhibition, % at 20 µM;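 active = over 50% inhibition of intestinal alkaline phosphatase at 20 µM in the single-dose screen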
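Assay system: bovine IAP enzyme; medium: DEA buffer 100 mM, pH 9.8, with MgCl2 1.0 mM, ZnCl2 0.02 mM; doses: 20 µM single dose; incubation: enzyme reaction for 30 min at room temperature; detection: CDP-star luminescence signal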
mIAP inh: mouse IAP inhibition. purified mouse IAP, CDP-Star luminescence, 30 min. inhibition, % at 10 µM. 0.2% of 330,000 active. AID 2806;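 active = inhibition of at least 40% at 10 µM in the primary screen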;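 note: plate controls were DMSO with enzyme for no effect and no enzyme wells for full effect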
hIAP activ: increases human intestinal alkaline phosphatase activity; P09923; purified human IAP, CDP-Star luminescence, 30 min; active compounds read high; 1 = vehicle-only enzyme, 0 = enzyme-free background; activation factor at 10 µM; 0.16% of 330,000 active;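 active = activation factor of the enzyme at least 2-fold when tested at 20 µM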
Target sequence (P09923 whole entry, looked up): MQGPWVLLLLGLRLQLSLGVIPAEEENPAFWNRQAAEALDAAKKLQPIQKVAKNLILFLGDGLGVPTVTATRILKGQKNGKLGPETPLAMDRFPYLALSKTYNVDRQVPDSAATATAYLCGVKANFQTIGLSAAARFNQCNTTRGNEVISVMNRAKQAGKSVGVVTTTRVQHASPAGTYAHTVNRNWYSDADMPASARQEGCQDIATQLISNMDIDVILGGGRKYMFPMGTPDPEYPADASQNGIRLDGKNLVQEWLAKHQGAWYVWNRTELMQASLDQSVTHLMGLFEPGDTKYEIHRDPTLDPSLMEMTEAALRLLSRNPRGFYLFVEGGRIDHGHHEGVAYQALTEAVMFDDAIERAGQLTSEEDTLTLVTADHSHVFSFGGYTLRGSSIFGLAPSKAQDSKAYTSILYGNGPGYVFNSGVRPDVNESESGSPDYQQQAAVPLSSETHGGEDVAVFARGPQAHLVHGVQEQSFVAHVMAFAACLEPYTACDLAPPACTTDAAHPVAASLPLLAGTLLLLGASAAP
hIAP inh: blocks human intestinal alkaline phosphatase; 0.12% of 330,000 active; P09923; AID 2544; inhibition, % at 10 µM; purified IAP, CDP-Star luminescence, 30 min;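 active = inhibition reaching a set limit with compound at 10 µM in the primary screen, cut at about 35% in these data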;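 note: plate controls were DMSO wells with enzyme for no effect and no-enzyme buffer wells for full effect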
bIAP activator: increases bovine intestinal alkaline phosphatase activity. purified bovine IAP, CDP-star luminescence, 30 min; active compounds read high; fold of DMSO-control signal, blank-subtracted. activation factor at 20 µM. 0.17% of 200,000 active. AID 1016;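 active = activation factor of 2 or more at 20 µM, a signal rise over negative controls twice the positive control's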
mIAP activ: increases mouse intestinal alkaline phosphatase activity | 0.24% of 330,000 active | muIAP, CDP-Star luminescence, 30 min; active compounds read high; 1 = vehicle-only enzyme signal, 0 = enzyme-free wells | activation factor at 10 µM | AID 2805;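 active = activation factor of at least 2 at 20 µM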
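System: Mouse IAP enzyme | Also added: CDP-Star substrate | Dosing: Compounds dispensed in DMSO | Schedule: 30 min enzyme-substrate-compound incubation at room temperature | Technique: Chemiluminescence readout | Control set: DMSO-only wells and no-enzyme negative control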
mIAP inh confirm: mouse IAP inhibition confirmation; purified mouse IAP, CDP-Star luminescence, 30 min; 4.7% of 11,000 active; inhibition, % at 10 µM; shares compounds with mIAP inh;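 active = inhibition of at least 40% at 10 µM in either of the two replicates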;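 note: plate controls were DMSO wells with enzyme for no effect and buffer wells lacking enzyme for full effect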
An asterisk follows results filed as active; i = inactive; x = no result given. Most compounds without a hit are left out; they make up all but 0.77% or so of the library.

SMILES | bIAP inhibitor | mIAP inh | hIAP activ | hIAP inh | bIAP activator | mIAP activ | mIAP inh confirm
CC(=O)Oc1cc(C(=O)OCC(=O)N2CCc3ccccc3C2)cc(OC(C)=O)c1OC(C)=O | x | 45.5* | 1.27 | -27.4 | x | 0.545 | 51.2*
CS(=O)(=O)c1ccc(C(=O)Nc2nc(-c3ccco3)c(-c3ccco3)s2)cc1 | x | 59.9* | 0.963 | 3.7 | x | 0.401 | 69.5*
COc1ccc(CNC(=S)Nc2ccccc2)cc1Cl | x | -40.4 | 1.06 | -5.7 | x | 1.4 | x
CS(=O)(=O)c1ccc(C(=O)OCC(=O)c2ccc(Cl)s2)cc1 | x | -2.7 | 1.04 | -4.1 | x | 1.03 | x
CC(C)n1nnnc1SCC(=O)N1N=C(c2cccs2)CC1c1cccs1 (configuration not stated) | x | 1.4 | 1.16 | -16.4 | x | 0.986 | x
CCn1c(SCC(=O)c2ccc(O)c(O)c2)nnc1-c1ccccc1OC | 19.9 | 43.6* | 1.01 | -0.8 | 0.8 | 0.564 | 63.0*
COc1cc(/C=C/C(=O)O)ccc1O | x | 1.7 | 0.97 | 3.0 | x | 0.983 | x
COc1ccc(Cl)cc1NC(=O)CN(C)C(=O)/C=C/c1ccco1 | x | -3.3 | 0.977 | 2.3 | x | 1.03 | x
CN(C)c1ccc(-c2nc3ccccc3n2C)cc1 | 7.3 | 4.0 | 0.856 | 14.4 | 0.9 | 0.96 | x
Cc1cc(-c2nc3c4c5c(sc4[nH]c(=O)n3n2)CCC5)c(C)o1 | -3.5 | 48.8* | 1.12 | -11.8 | 1 | 0.512 | 66.1*
Cc1ccc(C)c(COc2coc(CN3CCN(C(=O)c4ccco4)CC3)cc2=O)c1 | x | -3.9 | 1.13 | -13.1 | x | 1.04 | x
Cc1ccc(N/C(N)=N/c2nc(C)cc(N3CCCCC3)n2)c(C)c1 | i | -270.0 | 3.07* | -206.8 | 8.4* | 3.7* | -322.5
O=C(CN1CCN(c2ccccc2F)CC1)c1ccc(O)c(O)c1 | x | 45.3* | 0.852 | 14.8 | x | 0.547 | 50.6*
O=C(Nc1ccc(F)cc1)Nc1cc(OCC(F)(F)F)cc(OCC(F)(F)F)c1 | 29.4 | -356.0 | 1.34 | -34.0 | 0.7 | 4.56* | -110.6
Cc1ccc(C)c(CN2CCC(CNC(=O)Nc3cccc(Cl)c3C)CC2)c1 | x | -444.9 | 1.66 | -66.0 | x | 5.45* | -147.2
CCOCCCNC(=O)c1ccc2c(c1)ncn2-c1ccccc1OC | x | 4.7 | 1.14 | -14.4 | x | 0.953 | x
O=C1CC(=O)N(Cc2ccco2)C(=O)N1 | -26.1 | 48.1* | 1.05 | -5.0 | 1.3 | 0.519 | 52.7*
COC(=O)/C=C1\S/C(=N/NC(=O)c2ccccc2)NC1=O | -24.3 | 15.5 | 1.3 | -29.8 | 1.2 | 0.845 | x
O=C(NS(=O)(=O)N1CCOCC1)C1=C(N2CCCC2)COC1=O | x | 6.8 | 1.12 | -12.4 | x | 0.932 | x
O=C(Nc1cccc(Cl)c1)Nc1ccc2c(c1)OCO2 | 18.3 | -162.3 | 0.947 | 5.3 | 0.8 | 2.62* | -146.2
O=C(Nc1ccc(C(=O)N2CCCCC2)cc1)Nc1cccc(Cl)c1 | x | -170.9 | 1.49 | -48.6 | x | 2.71* | -139.3
O=C(Nc1ccc2c(c1)N(Cc1ccccc1)C(=O)c1ccccc1S2)NC1CC1 | -48.7 | -174.4 | 0.934 | 6.6 | 1.5 | 2.74* | -144.9
O=C(Nc1cc(Cl)cc(Cl)c1)Nc1cnccn1 | x | -147.3 | 1.26 | -26.1 | x | 2.47* | -96.5
COc1cc(CNc2ncnc3c2[nH]c2ccc(C)cc23)cc(OC)c1 | x | -211.6 | 1.69 | -69.0 | x | 3.12* | -197.0
CC1(N(O)C=C2C=CC(=O)C=C2)CCCCC1=O (configuration not stated) | x | -6.2 | 1.08 | -7.8 | x | 1.06 | x
SMILES | bIAP inhibitor | mIAP inh | hIAP activ | hIAP inh | bIAP activator | mIAP activ | mIAP inh confirm
Cc1cccc(NC(=S)NNC(=S)NCc2ccccc2)c1 | 7.4 | 6.4 | 1.21 | -20.7 | 0.9 | 0.936 | x
NNC(=O)c1oc2nc(-c3ccco3)cc(-c3ccco3)c2c1N | x | 62.4* | 0.922 | 7.8 | x | 0.376 | 71.8*
C=C(C)c1cccc(C(C)(C)NC(=O)Nc2ccc(C(N)=O)cc2)c1 | -27.8 | -123.2 | 1.15 | -15.0 | 1.3 | 2.23* | -118.3
CCOc1ccc(N2CSC3=C(C#N)C(c4ccco4)CC(=O)N3C2)cc1 (configuration not stated) | 2.0 | 74.4* | 1.09 | -8.6 | 1 | 0.256 | 80.6*
COc1cccc(CN(C)C(=O)c2ccc(Oc3ccccc3)cc2)c1OC | x | -1.2 | 0.919 | 8.1 | x | 1.01 | x
FC(F)Oc1ccc(NC(=S)NC2CCSc3ccccc32)cc1 (configuration not stated) | x | -406.3 | 1.46 | -45.5 | x | 5.06* | -175.2
CCc1ccc(CN2CCC(C(=O)Nc3cccc(-c4nnc(C)s4)c3)CC2)o1 | x | 2.5 | 1.21 | -21.0 | x | 0.975 | x
Cc1ccc(Cn2nnc3c(=O)[nH]c(C4CCN(S(=O)(=O)c5ccccc5F)CC4)nc32)cc1 | x | 10.2 | 0.954 | 4.6 | x | 0.898 | x
O=C(CCN1CCN(c2ccccc2)CC1)NNC(=S)Nc1ccccc1Cl | -74.3 | -2.7 | 1.57 | -57.3 | 1.7 | 1.03 | x
C[C@]12C=CC(=O)C=C1CC[C@@H]1C2C(O)C[C@@]2(C)C1CC[C@]2(O)C(=O)COC(=O)CCC(=O)NC(CC(=O)O)C(=O)O (some centres not stated) | x | 5.9 | 1.02 | -1.8 | x | 0.941 | x
CC(/C=N/NC(=O)c1nn(C)c(C)c1Br)=C\c1ccccc1 | -14.6 | -2.1 | 0.925 | 7.5 | 1.1 | 1.02 | x
Cc1cc(Cl)ccc1NC(=O)C(=O)N/N=C/c1ccc2c(c1)OCO2 | x | 3.2 | 1.11 | -11.2 | x | 0.968 | x
CC(OC(=O)C1CC1C)C(=O)Nc1ccc(Cl)cn1 (configuration not stated) | x | 1.9 | 0.97 | 3.0 | x | 0.981 | x
COCCCn1c(=O)c2ccccc2n2c(=S)[nH]nc12 | x | 5.9 | 1.29 | -28.9 | x | 0.941 | x
O=C1/C(=C/c2ccco2)SC(=S)N1C1CCS(=O)(=O)C1 (configuration not stated) | -21.9 | 67.2* | 1.31 | -31.1 | 1.2 | 0.328 | 70.8*
O=C(NCCCN1CCOCC1)C(=O)NCc1ccc(Cl)cc1 | -4.4 | -6.9 | 1.19 | -18.8 | 1 | 1.07 | x
S=c1[nH]nc(-c2cccnc2)n1/N=C/C=C/c1ccco1 | 2.6 | 46.9* | 0.971 | 2.9 | 1 | 0.531 | 60.5*
COc1cc(-c2nnc(SCc3cc(=O)oc4cc(O)c(O)cc34)o2)cc(OC)c1OC | 6.5 | 69.4* | 0.888 | 11.2 | 0.9 | 0.306 | 73.4*
Cn1ncc([N+](=O)[O-])c1C(=O)NC1CCCCC1 | x | 8.9 | 0.991 | 0.9 | x | 0.911 | x
COc1cc(OC)c2c(c1O)OC(c1ccccc1)CC2=O (configuration not stated) | 8.4 | 53.7* | 0.97 | 3.0 | 0.9 | 0.463 | 62.2*
O=C(/C=C/c1ccco1)NC(=S)NNC(=O)c1ccco1 | 5.7 | 49.2* | 1.48 | -48.2 | 0.9 | 0.508 | 54.3*
O=C1CSC(=S)N1/N=C/c1ccc(Cl)c([N+](=O)[O-])c1 | x | 50.5* | 1.03 | -3.2 | x | 0.495 | 48.0*
Cc1ccc(CNc2ncc(-c3ccc4c(c3)OCO4)n2C)cc1 | -82.7 | 6.5 | 1.19 | -18.6 | 1.8 | 0.935 | x
CCn1cc(CNCc2cn(-c3ccccc3C)nc2-c2ccc(OC)c(F)c2)cn1 | 0.1 | 4.1 | 0.949 | 5.1 | 1 | 0.959 | x
Cc1ccc(C(=O)Nc2nnc(CC(=O)N/N=C/c3ccc(O)c(O)c3)s2)cc1 | x | 57.5* | 0.844 | 15.6 | x | 0.425 | 78.6*

From PubChem
